Laboratory results published in publication PMC3902791 (Molecular imaging and biology : MIB : the official …, 2012).
“Also recorded” adds a separate entry of the source.

Assays:
[1] = Dynamic and whole-body PET imaging of pharmacokinetics and biodistribution; format: in vivo, rhesus macaques
Outline: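 ECAT HR+ scanner; 10-min transmission scan, then i.v. radiotracer (165.4 ± 28.5 MBq). Lower thorax to upper abdomen was imaged dynamically for 0–30 min in 2D mode, 29 frames (20×15 s, 5×1 min, 4×5 min). Three whole-body static scans followed at 40, 100 and 170 min (3-min transmission, 5-min emission, 4–5 beds). OSEM reconstruction with attenuation, scatter, random and dead-time correction. 3D VOIs gave organ %ID/g time–activity curves.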

rhesus macaques = experiment: ECG monitoring for acute toxicity during PET imaging; format: in vivo
Outline: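 Animals were anaesthetised (atropine 0.04 mg/kg i.m.; telazole or ketamine i.m.; isoflurane 1.0–3.0% in oxygen), intubated, mechanically ventilated and kept at 37±0.8°C. ECG, blood pressure, pulse oximetry and respiration rate were monitored throughout the imaging study after i.v. radiotracer.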

Question: Which “accumulation or retention in the brain” value ([1]; PET) does the source give for `O=C(O)C[18F]` [^18F-FACE, ^18F-fluoroacetate] here?
Answer: No significant accumulation or retention

Question: And the “uptake of radioactivity (free ^18F-fluoride) in bones / skeletal structures” value ([1]; PET, over 2 to 3 h post-injection)?
Answer: insignificant; also recorded: limited

Question: What about the “radioactivity concentration in liver” value ([1]; at 5 min) of the same compound?
Answer: 0.040 % ID/g

Question: And the “level of radioactivity in the blood” value ([1]; within 5 min after i.v. injection)?
Answer: 0.040±0.02 % ID/g

Question: And the “changes in ECG (cardiac rhythm, electrical activity)” value (rhesus macaques; administration to 180 min post-injection)?
Answer: None of the animals injected with ^18F-FACE demonstrated any significant changes in cardiac rhythm or electrical activity patterns; also recorded: no significant changes to the ECG

Question: And the “ECG PR” value (rhesus macaques; time 1 min)?
Answer: 0.11 ± 0.01 s

Question: What about the “ECG QRS” value (rhesus macaques; time 1 min) of the same compound?
Answer: 0.05 ± 0.01 s

Question: What about the “ECG QT” value (rhesus macaques; time 1 min) of the same compound?
Answer: 0.35 ± 0.04 s

Question: What about the “ECG ST” value (rhesus macaques; time 1 min) of the same compound?
Answer: 0.80 ± 0.45 s

Question: And the ECG p (rhesus macaques; time 1 min)?
Answer: 0.04 ± 0.01 s

Question: And the Heart rate (rhesus macaques; time 1 min)?
Answer: 88±8 per minute

Question: What about the “ECG PR” value (rhesus macaques; time 2 min) of the same compound?
Answer: 0.11 ± 0.01 s

Question: And the “ECG QRS” value (rhesus macaques; time 2 min)?
Answer: 0.04 ± 0.00 s

Question: And the “ECG QT” value (rhesus macaques; time 2 min)?
Answer: 0.34 ± 0.05 s

Question: What about the “ECG ST” value (rhesus macaques; time 2 min) of the same compound?
Answer: 1.00 ± 0.50 s

Question: What about the ECG p (rhesus macaques; time 2 min) of the same compound?
Answer: 0.04 ± 0.00 s

Question: What about the Heart rate (rhesus macaques; time 2 min) of the same compound?
Answer: 88±8 per minute

Question: And the “ECG PR” value (rhesus macaques; time 5 min)?
Answer: 0.11 ± 0.02 s

Question: What about the “ECG QRS” value (rhesus macaques; time 5 min) of the same compound?
Answer: 0.04 ± 0.01 s

Question: What about the “ECG QT” value (rhesus macaques; time 5 min) of the same compound?
Answer: 0.35 ± 0.04 s

Question: And the “ECG ST” value (rhesus macaques; time 5 min)?
Answer: 0.95 ± 0.51 s

Question: What about the ECG p (rhesus macaques; time 5 min) of the same compound?
Answer: 0.04 ± 0.01 s

Question: What about the Heart rate (rhesus macaques; time 5 min) of the same compound?
Answer: 88±7 per minute

Question: And the “ECG PR” value (rhesus macaques; time 16 min)?
Answer: 0.10 ± 0.01 s

Question: And the “ECG QRS” value (rhesus macaques; time 16 min)?
Answer: 0.04 ± 0.00 s

Question: And the “ECG QT” value (rhesus macaques; time 16 min)?
Answer: 0.34 ± 0.04 s

Question: And the “ECG ST” value (rhesus macaques; time 16 min)?
Answer: 0.80 ± 0.41 s

Question: And the ECG p (rhesus macaques; time 16 min)?
Answer: 0.05 ± 0.01 s

Question: And the Heart rate (rhesus macaques; time 16 min)?
Answer: 87±6 per minute

Question: And the “ECG PR” value (rhesus macaques; time 32 min)?
Answer: 0.11 ± 0.01 s

Question: What about the “ECG QRS” value (rhesus macaques; time 32 min) of the same compound?
Answer: 0.04 ± 0.00 s

Question: What about the “ECG QT” value (rhesus macaques; time 32 min) of the same compound?
Answer: 0.34 ± 0.03 s

Question: And the “ECG ST” value (rhesus macaques; time 32 min)?
Answer: 0.60 ± 0.38 s

Question: And the ECG p (rhesus macaques; time 32 min)?
Answer: 0.05 ± 0.01 s

Question: And the Heart rate (rhesus macaques; time 32 min)?
Answer: 89±7 per minute

Question: And the “ECG PR” value (rhesus macaques; time 60 min)?
Answer: 0.11 ± 0.01 s

Question: What about the “ECG QRS” value (rhesus macaques; time 60 min) of the same compound?
Answer: 0.04 ± 0.01 s

Question: What about the “ECG QT” value (rhesus macaques; time 60 min) of the same compound?
Answer: 0.34 ± 0.04 s

Question: And the “ECG ST” value (rhesus macaques; time 60 min)?
Answer: 0.70 ± 0.54 s

Question: And the ECG p (rhesus macaques; time 60 min)?
Answer: 0.04 ± 0.00 s

Question: And the Heart rate (rhesus macaques; time 60 min)?
Answer: 89±7 per minute

Question: And the “ECG PR” value (rhesus macaques; time 90 min)?
Answer: 0.11 ± 0.01 s

Question: And the “ECG QRS” value (rhesus macaques; time 90 min)?
Answer: 0.04 ± 0.00 s

Question: What about the “ECG QT” value (rhesus macaques; time 90 min) of the same compound?
Answer: 0.34 ± 0.03 s

Question: What about the “ECG ST” value (rhesus macaques; time 90 min) of the same compound?
Answer: 0.70 ± 0.54 s

Question: What about the ECG p (rhesus macaques; time 90 min) of the same compound?
Answer: 0.04 ± 0.01 s

Question: And the Heart rate (rhesus macaques; time 90 min)?
Answer: 87±5 per minute

Question: And the “ECG PR” value (rhesus macaques; time 120 min)?
Answer: 0.11 ± 0.01 s

Question: And the “ECG QRS” value (rhesus macaques; time 120 min)?
Answer: 0.05 ± 0.01 s

Question: And the “ECG QT” value (rhesus macaques; time 120 min)?
Answer: 0.33 ± 0.03 s

Question: And the “ECG ST” value (rhesus macaques; time 120 min)?
Answer: 0.60 ± 0.38 s

Question: And the ECG p (rhesus macaques; time 120 min)?
Answer: 0.04 ± 0.01 s

Question: And the Heart rate (rhesus macaques; time 120 min)?
Answer: 88±3 per minute

Question: What about the “ECG PR” value (rhesus macaques; time 180 min) of the same compound?
Answer: 0.10 ± 0.01 s

Question: And the “ECG QRS” value (rhesus macaques; time 180 min)?
Answer: 0.04 ± 0.00 s

Question: And the “ECG QT” value (rhesus macaques; time 180 min)?
Answer: 0.34 ± 0.03 s

Question: And the “ECG ST” value (rhesus macaques; time 180 min)?
Answer: 0.85 ± 0.63 s

Question: And the ECG p (rhesus macaques; time 180 min)?
Answer: 0.04 ± 0.01 s

Question: What about the Heart rate (rhesus macaques; time 180 min) of the same compound?
Answer: 93±8 per minute
